In ChEMBL document CHEMBL1124993, “2-Phenyl-2-(1-hydroxycycloalkyl)ethylamine derivatives: synthesis and antidepressant activity” (J Med Chem, 1990):
The source made the active and inactive calls. No cut-off for these calls is given here.

Key:
[1] = biological target: Norepinephrine transporter (Rattus norvegicus, UniProt Q9WTR4); assay: Inhibition of uptake of tritiated norepinephrine (NE) into rat brain synaptosomes; assay type: functional, subcellular
[2] = biological target: Sodium-dependent serotonin transporter (Rattus norvegicus, UniProt P31652); assay: Inhibition of uptake of [14C]-labelled serotonin (5-HT) into rat brain synaptosomes
Mus musculus = assay: In vivo antagonism of reserpine-induced hypothermia in the mice; assay type: functional; details: for minimal effective dose: Mus musculus, read-out: MED
Summary of the method: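 Male mice pretreated 18 h earlier with reserpine 5.0 mg/kg sc; compounds in 0.25% Tween 80 in water given ip or po at 1, 3, 10, 30, 100 mg/kg. Rectal temperature read at 1, 2, 3 h post-dose; MED for reversing hypothermia from two-way ANOVA with Dunnett's comparison to control.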

Rattus norvegicus [3] = assay: (§1) In vivo antagonism of histamine-induced ACTH release in the rat at 10 mg/kg (ip).; assay type: functional
Summary of the method: (§2)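 Male Sprague–Dawley rats (200–300 g) given compound in saline ip 1 h before saline or histamine (5 mg/kg ip); decapitated 10 min later, trunk blood serum assayed for ACTH by radioimmunoassay (pg/mL). Two-way ANOVA with Dunnett's and Student–Neuman–Keuls tests; value is % decrease of histamine-stimulated ACTH.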

Rattus norvegicus [4] = assay: In vivo noradrenergic responsiveness in the rat pineal gland at 10 mg/kg (ip) (single treatment); assay type: functional
Summary of the method: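 Male Sprague–Dawley rats kept in continuous light, given saline twice daily for 5 days, then a single 10 or 30 mg/kg ip dose on day 5. 1 h later, isoproterenol 2 μmol/kg in 0.1% ascorbic acid (or vehicle). Pineal removed 2.5 min after, perchloric acid extract, cAMP by radioimmunoassay; % change versus isoproterenol-stimulated controls.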

Rattus norvegicus [5] = assay: (§3) In vivo noradrenergic responsiveness in the rat pineal gland at 10 mg/kg (ip) (chronic treatment); assay type: functional
Summary of the method: (§4)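 Male Sprague–Dawley rats kept in continuous light, dosed ip twice daily for 5 days (nine injections). 1 h after last dose, isoproterenol 2 μmol/kg in 0.1% ascorbic acid (controls: vehicle); pineal removed 2.5 min later, perchloric acid extract assayed for cAMP by 125I radioimmunoassay. Expressed as % change from control isoproterenol-stimulated pmol cAMP/pineal.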

Rattus norvegicus [6] = assay: as §1; assay type: functional; remark: listed apart in the source
Summary of the method: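 Male Sprague–Dawley rats (200–300 g), 10 mg/kg in saline ip, 1 h before saline or histamine (5 mg/kg ip). Decapitated 10 min later; trunk-blood serum frozen at -60 °C, ACTH measured by radioimmunoassay (pg/mL). Two-way ANOVA with Dunnett's and Student–Neuman–Keuls tests; expressed as % decrease.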

Rattus norvegicus [7] = assay: In vivo noradrenergic responsiveness in the rat pineal gland at 10 mg/kg (ip) (single treatment); No significant effect; assay type: functional, organism-based; set-up: dose 10 mg/kg
Rattus norvegicus [8] = assay: In vivo noradrenergic responsiveness in the rat pineal gland at 10 mg/kg (ip) (chronic treatment); No significant effect; assay type: functional, organism-based; set-up: dose 10 mg/kg; summary of the method: as §4
Rattus norvegicus [9] = assay: In vivo antagonism of histamine-induced ACTH release in the rodents at 10 mg/kg (ip); No significant effect; assay type: functional, organism-based; set-up: dose 10 mg/kg; summary of the method: as §2
Rattus norvegicus [10] = assay: as §3; assay type: functional; remark: listed apart in the source
Summary of the method: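 Male Sprague–Dawley rats under continuous light, injected ip twice daily for 5 days (nine injections) with 10 or 30 mg/kg. 1 h after last dose, isoproterenol 2 μmol/kg in 0.1% ascorbic acid (or vehicle). Pineal removed 2.5 min later, perchloric acid extract, cAMP by 125I radioimmunoassay; % change versus isoproterenol-stimulated controls.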

[11] = biological target: T1, Serotonin 2 (5-HT2) receptor (Rattus norvegicus) (UniProt P30994+P08909+P14842)
[12] = biological target: T1, Serotonin 2 (5-HT2) receptor (Rattus norvegicus); remark: listed apart in the source
[13] = biological target: T2, Adrenergic receptor beta (Rattus norvegicus) (UniProt P18090+P10608+P26255)
[14] = biological target: T2, Adrenergic receptor beta (Rattus norvegicus); remark: listed apart in the source

Sequence of Sodium-dependent serotonin transporter (P31652 whole entry): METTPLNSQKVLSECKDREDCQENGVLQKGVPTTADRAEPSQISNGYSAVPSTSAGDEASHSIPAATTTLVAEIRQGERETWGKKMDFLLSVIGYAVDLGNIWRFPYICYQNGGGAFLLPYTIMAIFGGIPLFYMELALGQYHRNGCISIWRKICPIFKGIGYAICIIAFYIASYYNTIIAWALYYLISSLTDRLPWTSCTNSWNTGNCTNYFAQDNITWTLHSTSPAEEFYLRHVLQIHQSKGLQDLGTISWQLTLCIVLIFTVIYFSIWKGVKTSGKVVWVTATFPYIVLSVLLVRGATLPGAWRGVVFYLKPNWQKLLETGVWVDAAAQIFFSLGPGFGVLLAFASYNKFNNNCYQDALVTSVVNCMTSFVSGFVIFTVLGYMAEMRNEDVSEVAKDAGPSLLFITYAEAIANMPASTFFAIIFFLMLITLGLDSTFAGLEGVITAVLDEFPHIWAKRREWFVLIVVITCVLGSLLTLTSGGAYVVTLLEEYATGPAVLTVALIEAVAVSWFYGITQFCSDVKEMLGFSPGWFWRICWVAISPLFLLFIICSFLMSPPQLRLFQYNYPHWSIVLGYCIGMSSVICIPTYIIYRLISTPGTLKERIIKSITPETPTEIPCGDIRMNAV
Sequence of Norepinephrine transporter (Q9WTR4 whole entry): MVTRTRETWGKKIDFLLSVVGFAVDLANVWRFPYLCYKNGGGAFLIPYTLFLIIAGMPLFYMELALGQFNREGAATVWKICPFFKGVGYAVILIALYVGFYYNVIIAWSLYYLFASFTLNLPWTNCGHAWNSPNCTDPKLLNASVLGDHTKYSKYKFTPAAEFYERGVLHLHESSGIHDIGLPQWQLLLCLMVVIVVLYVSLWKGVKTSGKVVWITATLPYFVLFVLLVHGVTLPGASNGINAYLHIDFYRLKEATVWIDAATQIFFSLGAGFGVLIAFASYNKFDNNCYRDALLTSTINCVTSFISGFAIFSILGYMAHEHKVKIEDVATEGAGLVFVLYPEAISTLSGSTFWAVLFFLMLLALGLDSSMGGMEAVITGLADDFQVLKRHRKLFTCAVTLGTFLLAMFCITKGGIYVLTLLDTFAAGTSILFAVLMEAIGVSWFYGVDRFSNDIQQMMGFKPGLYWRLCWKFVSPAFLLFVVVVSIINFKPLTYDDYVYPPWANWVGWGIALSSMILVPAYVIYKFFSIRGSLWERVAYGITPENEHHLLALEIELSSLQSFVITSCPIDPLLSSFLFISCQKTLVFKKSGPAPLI
T1 sequence (P08909 whole entry, looked up): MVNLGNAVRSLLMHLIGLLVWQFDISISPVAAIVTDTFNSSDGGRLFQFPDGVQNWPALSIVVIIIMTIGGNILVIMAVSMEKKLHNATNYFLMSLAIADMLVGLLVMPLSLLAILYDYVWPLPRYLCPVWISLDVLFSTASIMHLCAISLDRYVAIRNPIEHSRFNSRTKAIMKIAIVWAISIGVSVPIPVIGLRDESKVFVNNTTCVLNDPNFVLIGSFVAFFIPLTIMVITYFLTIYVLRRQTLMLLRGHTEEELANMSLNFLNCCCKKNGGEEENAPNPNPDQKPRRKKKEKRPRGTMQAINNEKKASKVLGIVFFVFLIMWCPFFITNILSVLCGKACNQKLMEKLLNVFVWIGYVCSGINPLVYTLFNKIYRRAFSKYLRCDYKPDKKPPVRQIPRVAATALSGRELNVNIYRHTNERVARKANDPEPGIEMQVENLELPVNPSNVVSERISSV
T1 sequence (P14842 whole entry, looked up): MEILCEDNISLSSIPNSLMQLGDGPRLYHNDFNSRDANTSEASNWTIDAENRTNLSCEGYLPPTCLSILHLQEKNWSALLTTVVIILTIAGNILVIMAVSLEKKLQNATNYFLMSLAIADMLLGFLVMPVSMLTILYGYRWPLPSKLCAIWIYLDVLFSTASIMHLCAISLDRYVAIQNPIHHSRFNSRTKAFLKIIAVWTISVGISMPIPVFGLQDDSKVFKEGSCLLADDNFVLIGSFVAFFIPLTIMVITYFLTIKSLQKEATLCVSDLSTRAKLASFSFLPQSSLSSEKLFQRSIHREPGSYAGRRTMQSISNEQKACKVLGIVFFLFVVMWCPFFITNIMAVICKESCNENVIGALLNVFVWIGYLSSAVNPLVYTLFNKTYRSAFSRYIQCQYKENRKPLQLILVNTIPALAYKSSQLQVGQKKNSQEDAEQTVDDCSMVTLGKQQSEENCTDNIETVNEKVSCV
T1 sequence (P30994 whole entry, looked up): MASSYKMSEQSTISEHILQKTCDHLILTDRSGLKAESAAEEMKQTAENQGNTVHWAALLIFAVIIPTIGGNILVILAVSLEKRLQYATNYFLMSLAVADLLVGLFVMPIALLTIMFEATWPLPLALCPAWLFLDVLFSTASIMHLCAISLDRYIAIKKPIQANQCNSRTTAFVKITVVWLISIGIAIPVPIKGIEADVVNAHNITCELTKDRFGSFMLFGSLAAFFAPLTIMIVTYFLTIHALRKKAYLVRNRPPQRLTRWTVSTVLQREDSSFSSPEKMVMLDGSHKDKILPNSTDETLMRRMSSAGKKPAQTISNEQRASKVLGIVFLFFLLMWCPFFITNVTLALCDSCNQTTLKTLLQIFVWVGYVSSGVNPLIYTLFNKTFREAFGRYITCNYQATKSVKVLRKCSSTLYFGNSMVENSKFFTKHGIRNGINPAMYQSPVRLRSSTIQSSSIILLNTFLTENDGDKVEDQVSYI

Question: With `COc1ccc(C(CN(C)C)C2(O)CCCCCC2)cc1` (centres undefined) as the compound, how does the IC50 [1] read?
Answer: 2070 nM

Question: And the IC50 [2]?
Answer: 240 nM

Question: How did the MED (Mus musculus) turn out when `COc1ccc(C(CN(C)C)C2(O)CCCCC2)cc1` (stereo in doubt; 4) [VENLAFAXINE] was run?
Answer: 10 mg/kg

Question: What about the Decrease (Rattus norvegicus [3]) of the same compound?
Answer: 26%

Question: And the Change (Rattus norvegicus [4])?
Answer: -51%

Question: What about the Change (Rattus norvegicus [5]) of the same compound?
Answer: -43%

Question: Which MED (Mus musculus) does the source give for `COc1ccc(C(CN(C)C)C2(O)CCCCC2)cc1` (single isomer, unassigned; (+)) [VENLAFAXINE] here?
Answer: 30 mg/kg

Question: What about the Decrease (Rattus norvegicus [6]; 10 mg/kg) of the same compound?
Answer: 54%

Question: With `CN(C)CC(c1ccc(Cl)c(Cl)c1)C1(O)CCCCC1` (centres undefined) as the compound, how does the minimal effective dose (Mus musculus) read?
Answer: 3 mg/kg

Question: What about the Decrease (Rattus norvegicus [3]) of the same compound?
Answer: 55%

Question: And the Change (Rattus norvegicus [4])?
Answer: -51%

Question: And the Change (Rattus norvegicus [5])?
Answer: -74%

Question: And the IC50 [1]?
Answer: 70 nM

Question: What does the source list for `CNCCCN1c2ccccc2CCc2ccccc21` [DESIPRAMINE]?
Answer: minimal effective dose (Mus musculus): 0.4 mg/kg; Decrease (Rattus norvegicus [3]): 52%; Change (Rattus norvegicus [7]): inactive; Change (Rattus norvegicus [5]): -81%

Question: How did the minimal effective dose (Mus musculus) turn out when `CN(C)CC(c1cccc(Br)c1)C1(O)CCCCC1` (centres undefined) was run?
Answer: 1 mg/kg

Question: And the Change (Rattus norvegicus [8])?
Answer: inactive

Question: And the Change (Rattus norvegicus [7])?
Answer: inactive

Question: What about the IC50 [1] of the same compound?
Answer: 110 nM

Question: And the Decrease (Rattus norvegicus [6])?
Answer: 67%

Question: And the IC50 [2]?
Answer: 230 nM

Question: With `CN(C)CC(c1ccc(C(F)(F)F)cc1)C1(O)CCCCCC1` (centres undefined) as the compound, how does the IC50 [1] read?
Answer: 2400 nM

Question: What about the IC50 [2] of the same compound?
Answer: 500 nM

Question: Which results are given for `CNCC(c1ccc(OC)cc1)C1(O)CCCCC1` (centres undefined) [N-DESMETHYLVENLAFAXINE CHLORIDE]?
Answer: IC50 [1]: 4700 nM; IC50 [2]: 1600 nM

Question: Which Change (Rattus norvegicus [8]) does the source give for `COc1ccc(C(CN(C)C)C2(O)CCCCC2)cc1` (single isomer, unassigned; (+)) here?
Answer: inactive

Question: What about the Change (Rattus norvegicus [7]) of the same compound?
Answer: inactive

Question: For `COc1cccc(C(CN(C)C)C2(O)CCCC2)c1` (centres undefined), which IC50 [1] is on record?
Answer: > 10000 nM

Question: And the IC50 [2]?
Answer: 680 nM

Question: For `CN(C)CC(c1ccc(Cl)cc1)C1(O)CCCCC1` (centres undefined), which IC50 [1] is on record?
Answer: 300 nM

Question: And the IC50 [2]?
Answer: 180 nM

Question: For `CN(C)CC(c1ccc(Br)cc1)C1(O)CCCCC1` (centres undefined), which minimal effective dose (Mus musculus) is on record?
Answer: 1 mg/kg

Question: What about the Decrease (Rattus norvegicus [3]) of the same compound?
Answer: 43%

Question: And the Change (Rattus norvegicus [8])?
Answer: inactive

Question: What about the Change (Rattus norvegicus [7]) of the same compound?
Answer: inactive

Question: What about the IC50 [1] of the same compound?
Answer: 210 nM

Question: And the IC50 [2]?
Answer: 110 nM

Question: With `COc1ccc(C(CN(C)C)C2(O)CCCC2)cc1` (centres undefined) as the compound, how does the IC50 [1] read?
Answer: 5800 nM

Question: What about the IC50 [2] of the same compound?
Answer: 400 nM

Question: How did the IC50 [1] turn out when `CN(C)CC(c1ccc(C(F)(F)F)cc1)C1(O)CCCCC1` (centres undefined) was run?
Answer: 2800 nM

Question: And the IC50 [2]?
Answer: 400 nM

Question: With `CN(C)CC(c1cccc(C(F)(F)F)c1)C1(O)CCCCC1` (centres undefined) as the compound, how does the IC50 [1] read?
Answer: 360 nM

Question: And the IC50 [2]?
Answer: 1440 nM

Question: Which minimal effective dose (Mus musculus) does the source give for `COc1ccc(C(CN(C)C)C2(O)CCCCC2)cc1Br` (centres undefined) here?
Answer: 1 mg/kg

Question: What about the Decrease (Rattus norvegicus [3]) of the same compound?
Answer: 34%

Question: What about the Change (Rattus norvegicus [4]) of the same compound?
Answer: -65%

Question: What about the Change (Rattus norvegicus [5]) of the same compound?
Answer: -82%

Question: What about the IC50 [1] of the same compound?
Answer: 140 nM

Question: And the IC50 [2]?
Answer: 200 nM

Question: `COc1cccc(C(CN(C)C)C2(O)CCCCC2)c1` (centres undefined) was tested. Which minimal effective dose (Mus musculus) did it give?
Answer: 3 mg/kg

Question: And the Decrease (Rattus norvegicus [3])?
Answer: 52%

Question: And the Change (Rattus norvegicus [4])?
Answer: -79%

Question: And the Change (Rattus norvegicus [5])?
Answer: -81%

Question: What about the IC50 [1] of the same compound?
Answer: 620 nM

Question: What about the IC50 [2] of the same compound?
Answer: 190 nM

Question: How did the minimal effective dose (Mus musculus) turn out when `CN(C)CC(c1cccc(Cl)c1)C1(O)CCCCC1` (centres undefined) was run?
Answer: 1 mg/kg

Question: And the Change (Rattus norvegicus [8])?
Answer: inactive

Question: And the Change (Rattus norvegicus [7])?
Answer: inactive

Question: And the Change (Rattus norvegicus [9])?
Answer: inactive

Question: `COc1ccc(C(CN(C)C)C2(O)CCCCC2)cc1` (single isomer, unassigned; (-)) [VENLAFAXINE] was tested. Which MED (Mus musculus) did it give?
Answer: 3 mg/kg

Question: What about the Change (Rattus norvegicus [4]) of the same compound?
Answer: -53%

Question: And the Decrease (Rattus norvegicus [6]; 10 mg/kg)?
Answer: 37%

Question: What about the Change (Rattus norvegicus [10]) of the same compound?
Answer: -51%

Question: For `CN(C)CC(c1ccc(O)cc1)C1(O)CCCCC1` (centres undefined) [DESVENLAFAXINE], which IC50 [1] is on record?
Answer: 1160 nM

Question: With `CN(C)CC(c1ccc(Br)cc1)C1(O)CCC1` (centres undefined) as the compound, how does the IC50 [1] read?
Answer: 890 nM

Question: What about the IC50 [2] of the same compound?
Answer: 580 nM

Question: `COc1ccc(C(CN(C)C)C2(O)CCCCC2)cc1` (stereo in doubt; 4) was tested. Which Binding activity [11] did it give?
Answer: 77.8 fM/mg

Question: What about the Binding activity [12] of the same compound?
Answer: 251 fM/mg

Question: And the Binding activity [13]?
Answer: 35 fM/mg

Question: And the Binding activity [14]?
Answer: 61.8 fM/mg

Question: Which IC50 [1] does the source give for `COc1ccc(C(CN(C)C)C2(O)CCCCC2)cc1OC` (centres undefined) here?
Answer: 1380 nM

Question: What about the IC50 [2] of the same compound?
Answer: 130 nM

Question: With `Cc1ccc(C(CN(C)C)C2(O)CCCCC2)cc1` (centres undefined) as the compound, how does the IC50 [1] read?
Answer: 530 nM

Question: And the IC50 [2]?
Answer: 1540 nM

Question: Which IC50 [1] does the source give for `CN(C)CC(c1ccccc1)C1(O)CCCCC1` (centres undefined) here?
Answer: 1900 nM

Question: What does the source list for `CN(C)CC(c1ccc(C(F)(F)F)cc1)C1(O)CCCC1` (centres undefined)?
Answer: IC50 [1]: 10400 nM; IC50 [2]: 490 nM
